From ChEMBL document CHEMBL4024779, “Novel Terminal Bipheny-Based Diapophytoene Desaturases (CrtN) Inhibitors as Anti-MRSA/VISR/LRSA Agents with Reduced hERG Activity” (J Med Chem, 2018)
Activity calls are given as the source filed them. The rule behind the calls is not given here.

Columns and labels:
[1] = system: Staphylococcus aureus; assay: In vivo anti-virulence activity against methicillin-resistant Staphylococcus aureus LRSA202 infected in BALB/c mouse model assessed as reduction in bacterial load in heart at 0.1 mg bid for 3.5 days administered intraperitoneally 6 hrs post infection by serial dilution method relative to control; format: functional, organism-based
Method in brief: (§1)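 Mice were infected by retro-orbital injection with LRSA56 (5.0 × 10^7 CFU) or LRSA202 (7.0 × 10^7 CFU). Compound was given intraperitoneally 6 h after infection. […] Log10 CFU was counted in kidneys and hearts, with groups compared by two-tailed Mann-Whitney test.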

[2] = system: Staphylococcus aureus; assay: Antibacterial activity against Staphylococcus aureus Newman after 24 hrs by broth dilution method; format: functional; conditions: Staphylococcus aureus, Newman, 24 h; read-out: MIC
[3] = system: Staphylococcus aureus; assay: In vivo anti-virulence activity against methicillin-resistant Staphylococcus aureus XN108 infected in BALB/c mouse model assessed as reduction in bacterial load in heart at 0.1 mg bid for 3.5 days administered intraperitoneally 6 hrs post infection by serial dilution method relative to vancomycin; format: functional, organism-based
Method in brief: (§2)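 Mice infected retro-orbitally with S. aureus NF65Y (3.5 × 10^8 CFU) or XN108 (2.1 × 10^8 CFU). Test compound given i.p. b.i.d. starting 6 h post-infection. […] Log10 CFU per kidney and heart counted. Two-tailed Mann−Whitney test.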

[4] = Clearance in Sprague-Dawley rat at 5 mg/kg, iv administered as single dose by LC-MS/MS analysis; format: ADME, organism-based; conditions: in vivo
[5] = system: Enterococcus faecium; assay: Antibacterial activity against Enterococcus faecium after 24 hrs by broth dilution method; format: functional
[6] = biological target: T1, Cytochrome P450 3A4 (Homo sapiens, UniProt P08684); assay: Inhibition of CYP3A4 in human liver microsomes using testosterone as substrate upto 10 uM after 5 mins in presence of NADPH by LC-MS/MS analysis; format: ADME
[7] = system: Staphylococcus aureus; assay: In vivo anti-virulence activity against Staphylococcus aureus Newman infected in BALB/c mouse model assessed as reduction in bacterial load in heart at 0.2 mg bid for 3.5 days administered orally 6 hrs post infection by serial dilution method relative to vancomycin; format: functional; set-up: scale not given: the % may be the effect or the level left
Method in brief: (§3)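 Mice got 3.1 × 10^7 CFU S. aureus Newman by retro-orbital injection. Oral compound was given b.i.d. for 3.5 d, starting 6 h after infection. […] Log10 CFU was counted per kidney and per heart.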

[8] = biological target: T1, Cytochrome P450 3A4; assay: Inhibition of CYP3A4 in human liver microsomes using midazolam as substrate upto 10 uM after 5 mins in presence of NADPH by LC-MS/MS analysis; format: ADME
[9] = system: Rattus norvegicus; assay: Toxicity in Sprague-Dawley rat at 60 to 1000 mg/kg, po administered as single dose assessed as mortality measured during 2 weeks post administration; format: organism-based; conditions: in vivo, 336 h
Method in brief: (§4)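 Rats, 30 in total, randomised into three groups. Each received a single oral dose of 60, 250 or 1000 mg/kg on day 1. Poisoning symptoms, mortality, behaviour, water and food consumption and body weight monitored immediately and over 2 weeks.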

[10] = system: Staphylococcus aureus; assay: In vivo anti-virulence activity against methicillin-resistant Staphylococcus aureus Mu50 infected in BALB/c mouse model assessed as reduction in bacterial load in heart at 0.05 mg bid for 3.5 days administered intraperitoneally 6 hrs post infection by serial dilution method; format: functional; set-up: scale not given: the % may be the effect or the level left
Method in brief: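 Mice were challenged with 1.3 × 10^9 CFU Mu50. Compound was given intraperitoneally, either 24 h before or 6 h after infection. Log10 CFU was counted in kidneys and hearts.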

[11] = system: Rattus norvegicus; assay: Toxicity in Sprague-Dawley rat at 60 to 1000 mg/kg, po administered as single dose assessed as poisoning symptoms measured during 2 weeks post administration; format: organism-based; conditions: in vivo, 336 h; method in brief: as §4
[12] = Cmax in mouse at 2 mg/kg, iv administered as single dose by LC-MS/MS analysis; format: ADME, organism-based; set-up: dose 2 mg/kg, route intravenous; conditions: in vivo
[13] = Inhibition of CrtN in methicillin-resistant Staphylococcus aureus XN108 assessed as reduction in staphyloxanthin levels after 48 hrs by spectrophotometric method-based pigment inhibition assay
[14] = system: Staphylococcus aureus; assay: In vivo anti-virulence activity against Staphylococcus aureus Newman infected in BALB/c mouse model assessed as reduction in bacterial load in heart at 0.1 mg bid for 3.5 days administered orally 6 hrs post infection by serial dilution method relative to vancomycin; format: functional; set-up: scale not given: the % may be the effect or the level left; method in brief: as §3
[15] = system: Staphylococcus aureus; assay: In vivo anti-virulence activity against methicillin-resistant Staphylococcus aureus NF65Y infected in BALB/c mouse model assessed as reduction in bacterial load in heart at 0.1 mg bid for 3.5 days administered intraperitoneally 6 hrs post infection by serial dilution method relative to vancomycin; format: functional, organism-based; method in brief: as §2
[16] = system: Staphylococcus aureus; assay: In vivo anti-virulence activity against Staphylococcus aureus Newman infected in BALB/c mouse model assessed as reduction in bacterial load in kidney at 0.1 mg bid for 3.5 days administered orally 6 hrs post infection by serial dilution method relative to control; format: functional; set-up: scale not given: the % may be the effect or the level left; method in brief: as §3
[17] = system: Staphylococcus aureus; assay: In vivo anti-virulence activity against methicillin-resistant Staphylococcus aureus NF65Y infected in BALB/c mouse model assessed as reduction in bacterial load in heart at 0.1 mg bid for 3.5 days administered intraperitoneally 6 hrs post infection by serial dilution method relative to linezolid; format: functional, organism-based; method in brief: as §2
[18] = system: Staphylococcus aureus; assay: In vivo anti-virulence activity against methicillin-resistant Staphylococcus aureus LRSA202 infected in BALB/c mouse model assessed as reduction in bacterial load in kidney at 0.1 mg bid for 3.5 days administered intraperitoneally 6 hrs post infection by serial dilution method relative to control; format: functional, organism-based; method in brief: as §1
[19] = biological target: Cytochrome P450 2C9 (Homo sapiens, UniProt P11712); assay: Inhibition of CYP2C9 in human liver microsomes using diclofenac as substrate upto 10 uM after 10 mins in presence of NADPH by LC-MS/MS analysis; format: ADME
[20] = system: Staphylococcus aureus; assay: In vivo anti-virulence activity against methicillin-resistant Staphylococcus aureus XN108 infected in BALB/c mouse model assessed as reduction in bacterial load in kidney at 0.1 mg bid for 3.5 days administered intraperitoneally 6 hrs post infection by serial dilution method relative to linezolid; format: functional, organism-based; method in brief: as §2
[21] = Inhibition of CrtN in methicillin-resistant Staphylococcus aureus LRSA205 assessed as reduction in staphyloxanthin levels after 48 hrs by spectrophotometric method-based pigment inhibition assay
[22] = Tmax in mouse at 2 mg/kg, iv administered as single dose by LC-MS/MS analysis; format: ADME, organism-based; conditions: in vivo
[23] = system: Staphylococcus aureus; assay: In vivo anti-virulence activity against methicillin-resistant Staphylococcus aureus XN108 infected in BALB/c mouse model assessed as reduction in bacterial load in heart at 0.1 mg bid for 3.5 days administered intraperitoneally 6 hrs post infection by serial dilution method relative to linezolid; format: functional, organism-based; method in brief: as §2
[24] = Oral bioavailability in Sprague-Dawley rat at 10 mg/kg administered as single dose by LC-MS/MS analysis; format: ADME, organism-based; conditions: in vivo
[25] = system: Staphylococcus aureus; assay: In vivo anti-virulence activity against methicillin-resistant Staphylococcus aureus XN108 infected in BALB/c mouse model assessed as reduction in bacterial load in kidney at 0.1 mg bid for 3.5 days administered intraperitoneally 6 hrs post infection by serial dilution method relative to vancomycin; format: functional, organism-based; method in brief: as §2
[26] = system: Rattus norvegicus; assay: Toxicity in Sprague-Dawley rat at 60 to 1000 mg/kg, po administered as single dose assessed as mortality measured immediately post administration; format: organism-based; conditions: in vivo; method in brief: as §4
[27] = system: Staphylococcus aureus; assay: In vivo anti-virulence activity against Staphylococcus aureus Newman in mouse lethal infection model assessed as host survival rate at 0.1 mg bid for 3.5 days administered intraperitoneally 6 hrs post infection and measured on day 8; format: functional
Method in brief: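 In a lethal sepsis model, mice (n=15) were challenged with 2 × 10^8 CFU S. aureus Newman. Animal survival was recorded daily through day 8.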

T1 sequence (P08684 whole entry): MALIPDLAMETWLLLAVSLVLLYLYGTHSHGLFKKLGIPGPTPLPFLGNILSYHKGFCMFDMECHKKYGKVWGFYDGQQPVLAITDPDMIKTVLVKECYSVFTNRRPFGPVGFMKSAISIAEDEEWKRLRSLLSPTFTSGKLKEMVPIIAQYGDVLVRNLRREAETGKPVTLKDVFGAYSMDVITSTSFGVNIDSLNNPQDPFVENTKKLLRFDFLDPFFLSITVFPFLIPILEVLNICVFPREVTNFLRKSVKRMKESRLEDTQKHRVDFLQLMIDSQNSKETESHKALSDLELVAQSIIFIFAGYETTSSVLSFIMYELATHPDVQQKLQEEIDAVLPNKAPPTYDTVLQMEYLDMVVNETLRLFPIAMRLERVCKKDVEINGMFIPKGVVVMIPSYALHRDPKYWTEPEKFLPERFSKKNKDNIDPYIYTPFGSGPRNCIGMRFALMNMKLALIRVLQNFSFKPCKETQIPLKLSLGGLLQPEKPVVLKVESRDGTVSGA
Chain of Cytochrome P450 2C9 (P11712 whole entry): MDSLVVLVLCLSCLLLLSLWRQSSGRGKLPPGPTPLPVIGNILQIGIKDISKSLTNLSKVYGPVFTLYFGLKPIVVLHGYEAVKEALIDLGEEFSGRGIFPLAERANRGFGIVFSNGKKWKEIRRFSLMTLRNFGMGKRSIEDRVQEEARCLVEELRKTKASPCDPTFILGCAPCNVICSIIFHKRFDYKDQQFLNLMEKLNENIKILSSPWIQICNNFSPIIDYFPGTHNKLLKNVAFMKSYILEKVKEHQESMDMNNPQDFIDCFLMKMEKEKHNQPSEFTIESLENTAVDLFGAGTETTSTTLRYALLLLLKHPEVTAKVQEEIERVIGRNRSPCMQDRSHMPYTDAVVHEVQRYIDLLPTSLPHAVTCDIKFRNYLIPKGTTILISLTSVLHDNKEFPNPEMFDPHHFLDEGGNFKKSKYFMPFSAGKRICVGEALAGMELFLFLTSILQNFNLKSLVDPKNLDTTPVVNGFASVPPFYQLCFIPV

With `CN(C/C=C/c1ccc(-c2ccccc2)cc1)Cc1coc2ccccc12.Cl` the Activity [1] was “Active”, the MIC [2] was over 500 µg/mL and the Activity [3] was “Active”. It also gave a clearance [4] of 29.2 mL/min/kg, an MIC [5] of over 500 µg/mL and an IC50 [6] of over 10000 nM. The Activity [7] was over 55.3%, the IC50 [8] was over 10000 nM and the Activity [9] was “Non-Toxic”. The Activity [10] was over 99.8%, the Activity [11] was “Non-Toxic” and the Cmax [12] was 2230 ng/mL. The IC50 [13] was 0.2 nM, the Activity [14] was over 55.3% and the Activity [15] was “Active”. The Activity [16] was 90%, the Activity [17] was “Active” and the Activity [18] was “Active”. For the same molecule, the IC50 [19] was over 10000 nM, the Activity [20] was “Active” and the IC50 [21] was 10.5 nM. The Tmax [22] was 4.8 min, the Activity [23] was “Active” and the bioavailability [24] was 16.3%. For the same molecule, the Activity [25] was “Active”, the Activity [26] was “Non-Toxic” and the Survival [27] was over 70%.
